# Assay outcomes deposited in PubChem by several laboratories.
# TCR CD3 inh – inhibitors of human TCR-CD3 interaction, primary screen, biochemical, fluorescence, TAMRA-labeled TCR probe; AID 651800, 2012; T-cell receptor (TCR); inhibition, % at 9.4 µM; actives 0.37% (n = 360,000); in the data active means inhibition above about 19%;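 further: recombinant mutant TCR 2C K166C tagged with TAMRA read by polarization; 0% = receptor in buffer alone and 100% = receptor with positive control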
# eIF4H FP inh – human eIF4H binding inhibitors, primary screen, translation initiation inhibitor project, biochemical, uHTS, fluorescence polarization; actives 0.94% (n = 290,000); inhibition, % at 35 µM; eIF4H fluorescence polarization binding assay; Eukaryotic translation initiation factor 4H (Homo sapiens), Q15056;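 further: calls also rest on retests at 20 µM and on dose response follow-up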
# RBBP9 inhibitor – human RBBP9 inhibitors, primary screen, biochemical, fluorescence polarization, FP-Rh probe, HTS; inhibition, % at 7.94 µM; recombinant RBBP9; AID 1515, 2009; actives 0.2% (n = 220,000); Serine hydrolase RBBP9 (Homo sapiens), O75884;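 active means inhibition above the campaign mean of all tested compounds plus 3 SD, cut at about 14% in these data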;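 further: plate controls were DMSO wells with RBBP9 for no effect and wells lacking RBBP9 protein for full effect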
# Target sequence (O75884 whole entry, looked up): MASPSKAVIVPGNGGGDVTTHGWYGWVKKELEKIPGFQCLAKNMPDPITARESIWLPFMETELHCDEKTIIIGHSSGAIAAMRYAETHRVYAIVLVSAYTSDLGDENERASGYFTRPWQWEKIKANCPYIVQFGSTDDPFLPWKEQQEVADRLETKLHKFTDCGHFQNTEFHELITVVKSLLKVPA
#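 Measured by – fluorescence polarization · Test system – RBBP9 protein · Input – 2.5 µM RBBP9 dispensing solution, before mixing · Measure – percent inhibition from mP, scaled between DMSO and no-protein wells · Benchmarks – DMSO-treated enzyme wells and wells lacking RBBP9 · Times – preincubation 30 min plus labeling 45 min at 25 °C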
# PABP1 MLLE inh – inhibitors of PABP1 MLLE–PAM2 peptide binding, primary screen, biochemical, fluorescence polarization, FITC-PAM2, GST-MLLE; Polyadenylate-binding protein 1 (Homo sapiens), P11940; inhibition, % at 20 µM; actives 0.36% (n = 360,000); AID 588489, 2011; in the data active means inhibition above about 35%, passing the limit was not always enough;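 further: plate controls were DMSO wells with GST-MLLE for no effect and wells lacking GST-MLLE protein for full effect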
# PABP polyA inh – PABP poly(A) RNA binding inhibitors, primary screen, biochemical, fluorescence polarization, uHTS | AID 2014, 2009 | calls only at 35 µM | actives 1% (n = 290,000) | Polyadenylate-binding protein 1 (Homo sapiens), P11940;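 further: calls also rest on retests at 20 µM and on dose response follow-up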
# An asterisk follows results filed as active; i = inactive; u = inconclusive; x = no result shown; + = active, no number. This is a sample that favours compounds with a hit; in the whole collection about 1.6% have one here. Unless noted, how the calls were made is not given here.
SMILES,TCR CD3 inh,eIF4H FP inh,RBBP9 inhibitor,PABP1 MLLE inh,PABP polyA inh
CCN1CCN(c2c(S(=O)(=O)c3ccc(Cl)cc3)cnc3ccccc23)CC1,-10,x,x,x,x
CC(=O)Nc1ccc2nc3ccccc3nc2c1,-13,35,0,42*,i
O=C(O)c1ccc(NC2=C/C(=N/S(=O)(=O)c3ccccc3)c3ccccc3C2=O)cc1,8,9,0,21,i
Cc1ccc2c(c1)c(=O)c1c3n2CCN(C(=O)CCl)C3CC1 (stereo not given),2,u,3,8,+
C=CCN1C(=O)c2[nH]nc(-c3ccccc3)c2C1c1ccc(C)cc1 (stereo not given),-4,x,x,x,x
CC(C)=CCC/C(C)=C/CN1C(=O)N(c2ccc(F)cc2)[C@H]2C[C@@H](c3ccccc3)[C@@H](C)[C@@H](C(=O)N3CCOCC3)C[C@H]21,-4,x,x,x,x
COC(=O)C1=C(C)N(Cc2ccccc2C(F)(F)F)C(=NCc2cc(OC)c(OC)c(OC)c2)NC1c1cccc(F)c1 (stereo not given),13,x,x,x,x
Cn1nc2c(c1C(=O)O)CCCC2,-8,102*,-3,-3,+
Oc1ccc(N=Cc2cc(Br)c(N3CCOCC3)o2)cc1,32*,25,1,-10,i
Oc1ccc(/C=N/Nc2cc(N3CCCC3)nc(N3CCCC3)n2)cc1,-3,51,-2,70*,u
CCCCNC(=S)N(C)/N=C/c1c(C)[nH]c2ccccc12,-2,50*,-9,-165,i
COc1ccc(-c2c3c(nc4sc(C(=O)Nc5ccccc5)c(N)c24)CCC3)cc1,-7,x,-4,24,x
O=C(/C=C/c1ccco1)NCC1OCCc2ccccc21 (stereo not given),4,87*,8,11,+
O=C(Nc1nc(-c2ccco2)c(-c2ccco2)s1)C1CC(=O)N(c2ccc3c(c2)OCCO3)C1 (stereo not given),8,84*,-3,-29,+
COC(=O)C1=C(C)N(C)C(=NCc2ccc3c(c2)OCO3)NC1c1ccccc1 (stereo not given),4,x,x,x,x
CCc1cc2c(nc1CC)CCCN2S(=O)(=O)c1ccccc1C,2,x,x,x,x
COc1ccc(CNC(=O)C(c2ccco2)N(C(=O)Cc2cccs2)c2cccnc2)cc1 (stereo not given),2,77*,4,6,i
N#Cc1ccc(S(=O)(=O)NCC2CCN(C(=O)C(=O)c3cc4ccccc4o3)CC2)cc1,4,x,x,x,x
COC(=O)C(CC(C)C)N(Cc1ccc(Br)cc1)S(=O)(=O)CCl (stereo not given),7,x,x,x,x
O=C(CCCN1C(=O)/C(=C/c2ccco2)SC1=S)Nc1cccc(C(=O)O)c1,6,94*,2,-2,+
O=c1cc(-c2ccccc2)oc2ccc3ccccc3c12,-4,x,x,10,x
CCOC(=O)c1[nH]cnc1N=Nc1c(O)ccc2ccccc12,1,u,-6,51*,i
O=C1NC(c2ccccc2)(c2ccccc2)C(=O)N1CNc1ccccn1,-1,x,x,x,x
CCC(C)C(=O)N1c2ccccc2C(=C2SC(C(=O)OC)=C(C(=O)OC)S2)C(=S)C1(C)C (stereo not given),0,-8,-8,46*,i
CCCCCc1cc(=O)[nH]c(=S)[nH]1,4,-3,-5,17,i
SMILES,TCR CD3 inh,eIF4H FP inh,RBBP9 inhibitor,PABP1 MLLE inh,PABP polyA inh
CCC(C)(C)n1nnnc1C(C(C)C)N(Cc1ccco1)Cc1cc2cc3c(cc2[nH]c1=O)OCO3 (stereo not given),-2,87,1,36,+
CC1=NN(c2ccccc2)C(=O)/C1=C/C=C/c1ccccc1,1,6,10,12,i
Cn1cc([C@]2(O)C(=O)Nc3ccc(Br)cc32)c2ccccc21,-1,x,x,x,x
CCN(CC(=O)NCc1ccc(Cl)cc1)CC(=O)Nc1ccc(C(N)=O)cc1,-4,0.4*,-5,1,i
O=C(CC1CCS(=O)(=O)C1)Nc1ccc[nH]c1=O (stereo not given),-6,8,16*,19,i
Cc1ccc(NC(=O)CN2C(=O)S/C(=C\c3cccn3-c3cccc(C(=O)O)c3)C2=O)cc1C,1,70,-4,-4,+
CCCOc1cccc(-c2nn(-c3ccccc3)cc2/C=C(\C#N)C(=O)NCCCn2ccnc2)c1,-1,u,-6,-49,+
NC(=O)C1=C[C@H](c2ccc(C(F)(F)F)cc2)C[C@H](OCc2ccc(CO)cc2)O1,-1,u,-4,18,+
COc1cc(/C=C2\CCCc3c2nc2ccccc2c3C(=O)O)cc([N+](=O)[O-])c1O,-2,80*,x,20,+
CCn1c2ccccc2c2nnc(SCc3ccc(C(=O)OC)o3)nc21,2,-3,-1,41*,i
C=C(C)C(=O)Nc1cccc(C2=NOC3(C2)C[C@@H](C(N)=O)N(C(=O)CCCCC)C3)c1 (stereo not given in full),-6,81*,x,x,+
CC(c1nc2ccccc2n1Cc1ccccc1)n1c(-c2cnccn2)nc2ccccc21 (stereo not given),3,x,x,x,x
COc1cccc(C(=O)NNC(=O)c2ccccc2)c1,0,10,x,-11,i
O=c1oc2c3c4c(cc2s1)CCCN4CCC3,11,122*,3,74*,+
O=C(O)CCn1c(CO)nc2ccccc21,6,0,3,-3,i
O=C(N/N=C/c1sc(=O)n(-c2ccccc2)c1Cl)c1ccccc1,1,65*,-4,-148,+
CCCCc1cc(=O)oc2cc(C)c(CN3CCCC3)c(O)c12,2,60*,-7,-38,+
CCCCCCCCN1C(=O)[C@@H](CC(=O)NCCCCc2ccccc2)C[C@@]2(C(=O)OC)C1=C[C@H](C(C)(C)C)O[C@@H]2C,-5,x,x,x,x
COc1ccccc1C(=O)NC1CCCCN(C)C1=O (stereo not given),0,x,x,x,x
COc1cc(/C=C2\CCCc3c2nc2ccccc2c3C(=O)O)cc(OC)c1O,2,29,5,18,i
CCC(C)[C@H](N)c1cn([C@@H](CCCCN)C(=O)N2CCNCC2)nn1 (stereo not given in full),-1,-5,9,5,+
COc1ccc(-c2nn3c(-c4ccco4)nnc3s2)cc1OC,11,0,9,3,i
O=C(Nc1ccc2oc(-c3ccccc3F)nc2c1)c1ncn[nH]1,0,24,-2,-7,i
CCCCCCCCN1C(=O)[C@@H](CC(=O)NCc2cccc3ccccc23)C[C@@]2(C(=O)OC)C1=C[C@H](C(C)(C)C)O[C@@H]2C,-5,x,x,x,x
CSc1nc2c(=S)[nH]c(=S)[nH]c2s1,0,x,x,39*,x
Cc1cc(O)ccc1C1(c2ccc(O)cc2C)OC(=O)c2ccccc21,-3,-5,-7,-4,i
N#C/C(=N\Nc1cccc2ccccc12)c1nnc2n1CCCCC2,14,86*,-8,1,+
Cc1ccc(-c2csc3nc(CN(C)Cc4ccccc4)[nH]c(=O)c23)cc1,2,98*,-16,-28,+
